Results on eight compounds are retold here after ChEMBL document CHEMBL3259732, “Vascular effects of diphenylmethoxypiperidine-derived dopamine uptake inhibitors” (2014).

As usually defined, the inhibition is the relative decrease from the control value, in per cent.

Common to all, as to assay type: functional
The species named for one assay is Rattus norvegicus. Put plainly: (§1) Vascular activity in receptor-independent rat mesenteric resistance artery assessed as inhibition of KCl-induced contraction at 3 x 10^-6 M after 5 mins. A digest of the protocol:
(§2)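 Receptor-independent response in rat mesenteric resistance arteries normalized to optimal diameter at 100 mmHg transmural pressure. After pre-incubation with test agent at 3 x 10^-6 M, maximal contraction to 75 mM KCl was recorded. Block was judged against control arteries, p<0.05.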

Assay [1] in a line: Vascular activity in receptor-dependent rat mesenteric resistance artery assessed as inhibition of noradrenaline-induced contraction at 3 x 10^-6 M after 5 mins. Summed up:
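Rat mesenteric resistance arteries set to optimal diameter (OD = 0.9 L100, from the diameter at 100 mmHg transmural pressure). Rings pre-incubated with test agent at 3 x 10^-6 M, then given a dose–response curve to noradrenaline as the receptor-dependent contraction. Inhibition read against control arteries, p<0.05.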

Assay [2] can be described thus: Vascular activity in receptor-dependent rat mesenteric resistance artery assessed as inhibition of noradrenaline-induced contraction at 3 x 10^-6 M after 5 mins relative to maximal response to KCl. The arrangement: scale not given: the % may be the effect or the level left.
The nature of assay [3]: as §1. Summed up:
as §2

The source made the active and inactive calls. The calls are words filed in the database; no cut-off is given here.

Regarding `CC(C)N1CCC(OC(c2ccc(F)cc2)c2ccc(F)cc2)CC1`, in the assay filed under Rattus norvegicus, the inhibition entry was “Active”. Moreover, the pD2 in assay [1] worked out at 4.48. For the same compound, in assay [2], the Activity is 121%.
`CCCCN1CCC(OC(c2ccc(Cl)cc2)c2ccc(Cl)cc2)CC1`: the inhibition entry in the assay listed under Rattus norvegicus was “Active”. The pD2 in assay [1] was determined as 4.26. Moreover, the Activity in assay [2] was found to be 99%.
`CN1CCC(OC(c2ccccc2)c2ccccc2)CC1` [DIPHENYLPYRALINE]: the inhibition at 3 µM in assay [3] was determined as 70%. In addition, the pD2 in assay [1] came out at 5.38. Moreover, in assay [2], the Activity is listed as 129%.
With `COC(=O)[C@H]1[C@@H](OC(=O)c2ccccc2)C[C@@H]2CC[C@H]1N2C` [COCAINE], the inhibition entry in the assay listed under Rattus norvegicus is “inactive”. In addition, in assay [1], the pD2 is listed as 6.52. Further, the Activity in assay [2] was found to be 130%.
On to `CN1CCC(OC(c2ccccc2)c2ccc(Cl)cc2)CC1` (stereo not drawn), for which, in assay [3], the inhibition at 3 µM amounted to 70%. For the same compound, the pD2 in assay [1] worked out at 5.08. In addition, the Activity in assay [2] came to 113%.
As for `NC[C@H](O)c1ccc(O)c(O)c1.O=C(O)C(O)C(O)C(=O)O`, the pD2 in assay [1] was determined as 5.95. For the same compound, in assay [2], the Activity stood at 122%.
With `CN1CCC(OC(c2ccc(F)cc2)c2ccc(F)cc2)CC1`, the inhibition at 3 µM in assay [3] was 70%. For the same compound, the pD2 in assay [1] was 5.1. The Activity in assay [2] was determined as 121%.
On to `Fc1ccc(C(OC2CCNCC2)c2ccc(F)cc2)cc1`, for which, in assay [3], the inhibition at 3 µM was determined as 70%. In assay [1], the pD2 was found to be 5.17. The Activity in assay [2] worked out at 116%.
